Screens as filed in PubChem BioAssay.
Many of the other results were omitted from the sample, so hits are more common in it than they were.
D1 mod = allosterically modulates the human D1 dopamine receptor; HEK293 D1, CRE-luciferase, dopamine EC30 potentiation; actives deviate in either direction; B-score at 10 µM; 5.9% of 58,000 active; AID 641;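 active means luminescence count or its row- and column-corrected plate score outside the 99.7% band of the plate's sample wells, on either side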
Target sequence (P21728 whole entry, looked up): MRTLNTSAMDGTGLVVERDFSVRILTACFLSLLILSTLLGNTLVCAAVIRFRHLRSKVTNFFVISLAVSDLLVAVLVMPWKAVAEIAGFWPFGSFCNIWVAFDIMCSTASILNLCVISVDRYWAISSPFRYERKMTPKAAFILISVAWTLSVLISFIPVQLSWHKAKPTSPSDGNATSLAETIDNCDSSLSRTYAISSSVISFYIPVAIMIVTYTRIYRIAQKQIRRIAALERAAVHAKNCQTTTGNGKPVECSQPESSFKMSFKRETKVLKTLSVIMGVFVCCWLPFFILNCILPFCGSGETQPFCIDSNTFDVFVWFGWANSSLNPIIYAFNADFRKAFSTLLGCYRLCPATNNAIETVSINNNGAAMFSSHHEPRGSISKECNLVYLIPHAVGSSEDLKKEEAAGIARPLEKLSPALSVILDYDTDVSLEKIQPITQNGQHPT
Ec RNAP inh = Escherichia coli RNA polymerase inhibition | P0A8V2 | E. coli RNA polymerase, fluorescence transcription assay | inhibition, %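 (tested at 10 µM)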 | 0.2% of 62,000 active; in the data active means inhibition above about 20%;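 further: 0% = enzyme without compound and 100% = no enzyme blank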
AP ELISA ortho = alternative pathway complement inhibition, orthogonal assay | 0.08% of 62,000 active | Human serum alternative complement pathway, LPS-coated ELISA, C3 deposition; tested in compound mixtures | inhibition, % at 5 µM;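 active means inhibition above 30% in each of the two pooled mixtures holding the compound, so the lower value exceeds 30%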;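 further: 0% = serum in Mg-EGTA without compound and 100% = EDTA serum blank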
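Assay system: Human serum alternative complement pathway, C3 deposition on LPS-coated wells | Incubation: 1 h serum-compound exposure at 37 °C | Doses: 5 µM per compound in ten-compound mixtures | Read-out: Percent inhibition | Technique: ELISA with HRP anti-human C3 antibody, TMB substrate, absorbance 450 nm | Replication: Two pool placements per compound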
HEK293 NFkB inh = inhibitors of the PMA/ionomycin-induced NF-kB reporter in HEK293 cells | HEK-293 NF-kB luciferase reporter, luminescence | inhibition, % at 3 µM | 0.21% of 62,000 active;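 active means inhibition above the mean of all tested compounds plus 3 SD, cut at about 40% in these data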;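 further: 0% = stimulated DMSO wells and 100% = 10 µM reference inhibitor 5653914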
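System – HEK-293 cells with stable firefly luciferase reporter driven by four HIV NF-kB elements · Doses – one dose, 3 µM · Schedule – 1 h compound pre-incubation, 16 h PMA/ionomycin at 37 °C · Technique – luminescence from luciferase substrate reagent · Measure – percent inhibition normalized per plate to DMSO and reference-inhibitor controls · Replicates – tested once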
DAT uptake mod = human DAT dopamine uptake with cocaine, either direction | 1.3% of 110,000 active | Q01959 | LLC-PK1 hDAT cells, [14C]-dopamine uptake with cocaine IC80; actives deviate in either direction | AID 449768 | B-score at 10 µM;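 active means Z score or B-score, a plate-position-corrected score, falls beyond the plate's 99.7% confidence bounds, in either direction; inactive means both scores lie inside the 99.7% bounds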;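 further: scored against the spread of the other compound wells on the same plate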
Numbers without * were called inactive; x = no result shown.

SMILES	D1 mod	Ec RNAP inh	AP ELISA ortho	HEK293 NFkB inh	DAT uptake mod
CCCCCNCc1cccc(Br)c1	x	x	x	x	0.33
COC(C[C@@H]1O[C@H]1C(=O)[C@@H](C)OCc1ccccc1)OC	x	x	x	x	-0.148
CCn1c(Cc2cccc3ccccc23)nnc1SCC(=O)Nc1nccs1	x	x	x	x	0.347
c1coc(-c2nnc3sc(-c4cccs4)nn23)c1	x	0.2	x	x	-0.772
Cc1nc(NC(=O)c2ccccc2)sc1-c1csc(Nc2ccc(Cl)cc2Cl)n1	x	x	x	x	2.39*
Cc1ccc(-n2nnnc2-c2cnc3cc4c(cc3c2C)OCO4)cc1	x	x	x	x	0.0152
Cc1ccccc1C(=O)Nc1ccc2c(c1)OCO2	-4.3*	x	13.2	-32.0	1.97
Cc1cc(C)cc(NC(=O)C/C(N)=N/O)c1	x	x	x	x	0.415
CCCN1Cc2cccc(C(=O)Nc3ccc(C)cc3)c2C1=O	x	x	x	x	-7.97*
CCn1c(-c2ccc(F)cc2)cnc1SCC(=O)N1CCCCC1C (stereo unspecified)	x	x	x	x	1.13
COc1ccccc1N1CCN(C(c2ccc(C)cc2)c2nnnn2C(C)C)CC1 (stereo unspecified)	-1.38	11.6	-6.0	6.4	3.07*
Cc1cc(C)n2cc(CSc3nc4cc(Cl)ccc4o3)nc2n1	2.13	3.5	9.1	21.3	4.04*
Cn1c2ccc(F)cc2c2ncn(CCN3CCOCC3)c(=O)c21	1.19	7.4	3.6	14.5	-0.133
CCN1C(=O)N[C@@H](c2ccco2)C(C(C)=O)=C1C	x	x	x	x	-0.679
CC1=C(C)C(=O)NC(Nc2nc(C)c3cc(C)cc(C)c3n2)N1 (stereo unspecified)	-3.22*	11.6	-0.2	0.9	x
Cc1onc(-c2c(F)cccc2Cl)c1C(=O)OCC(=O)NC(c1ccccc1)c1ccccc1	x	x	x	x	-0.5
Cc1nc2ccccc2c(=O)n1CCN1CCOCC1	x	x	x	x	-0.0031
Cc1cccc(NC(=O)c2ccc(C3SCC(=O)N3CCc3ccccc3)cc2)c1C (stereo unspecified)	x	x	x	x	2.66*
COc1ccc(C2C(C#N)=C(C)NC3=C2C(=O)c2ccccc23)cc1 (stereo unspecified)	x	6.6	x	x	-0.382
CCN(CC)c1ccc(C2CC(=O)Nc3cc(OC)c(OC)cc32)cc1 (stereo unspecified)	0.0308	-1.6	10.1	20.8	2.36*
O=C(CC(c1ccccc1)c1ccccc1O)NCCN1CCOCC1 (stereo unspecified)	0.0247	-2.7	3.8	18.0	-7.82*
Cc1cc(C)nc(-n2nc(C)c(C3(O)C(=O)Nc4ccccc43)c2N)n1 (stereo unspecified)	-0.0411	8.2	-5.8	5.5	-0.182
COc1cc2c(cc1NC(=O)COc1ccc3ccccc3c1)oc1ccccc12	x	x	x	x	-7.78*
c1cc(CNc2ccc3c(c2)OCO3)ccn1	0.379	2.6	3.7	10.5	0.21
CC1CN(C2CCN(S(=O)(=O)c3ccccc3)CC2)CC(C)O1 (stereo unspecified)	x	21.7*	x	x	-0.494
SMILES	D1 mod	Ec RNAP inh	AP ELISA ortho	HEK293 NFkB inh	DAT uptake mod
CC1CCN(CCC(=O)Nc2ccc3c(c2)CCC3)CC1	x	x	x	x	-0.463
CCOC(=O)c1[nH]c2ccccc2c1NC(C)=O	0.389	3.9	6.3	13.5	-1.33
O=C(Nc1ccc(CN2CCOCC2)cc1)c1cc2ccccc2o1	-4.85*	-0.8	8.5	-21.9	1.3
CSc1nnc(-c2sc3cc(C(F)(F)F)cnc3c2-c2ccccc2)n1C	x	x	x	x	-0.155
O=C(Cn1c(CN2CCCCC2)nc2ccccc2c1=O)Nc1ccccc1	-0.457	2.0	35.6*	1.6	0.0394
CC(=O)Oc1cc2cccc(OC(C)=O)c(=O)c2c(OC(C)=O)c1OC(C)=O	x	x	x	x	-0.546
CC(=O)OC1COC(OC2C(O)C(C)OC(OC3C(OC4CCC5(C)C(CCC6(C)C5CC=C5C7CC(C)(C)CCC7(C(=O)O)CCC56C)C4(C)CO)OCC(O)C3O)C2O)C(O)C1OC(C)=O (stereo unspecified)	x	x	x	x	-10.1*
C[C@@H]1C=C(C(=O)O)O[C@H](OCc2ccc(CO)cc2)C1	x	x	x	x	0.174
CCOc1ccc(NC(=O)N2CCC(n3c(=O)[nH]c4ccccc43)CC2)cc1	x	-0.4	22.3	4.2	2.84*
Nc1cccc(-c2nc3ccc(N)cc3s2)c1	-4.68*	-44.4	8.4	17.7	1.3
NC(=O)c1sc2nc3c(c(-c4cccnc4)c2c1N)CCC3	x	x	x	x	-9.05*
Cc1ccc(-c2nc3cccnc3s2)cc1NS(=O)(=O)c1ccc2c(c1)OCCO2	x	x	x	x	-0.817
CCOC(=O)c1ccc(NC(=S)NNC(=O)C2(C)CC2(Cl)Cl)cc1 (stereo unspecified)	x	x	x	x	0.599
COc1cc(NC(=O)c2cc3c(C)nc4ccccc4c3o2)cc(OC)c1OC	-4.59*	9.6	-1.2	17.2	0.307
COc1ccc(C(=O)c2ccccc2Cl)cc1	x	x	x	x	0.536
COc1ccc(C)cc1NC(=O)c1cc2c(C)nc3ccccc3c2o1	0.87	-9.2	17.5	12.6	x
CC(C)(C)c1ccc(-c2noc(CCC(N)=O)n2)cc1	-3.48*	1.7	-4.4	85.7*	1.44
COc1ccccc1C1CC(=O)Nc2cc3c(cc21)OCCO3 (stereo unspecified)	-1.97	8.6	1.6	32.2	0.651
CCn1c(N2CCN(CC(=O)c3c[nH]c4ccccc34)CC2)nc2c1c(=O)[nH]c(=O)n2C	-0.0415	-5.9	-7.7	13.9	0.154
CCN(CC)C(=O)CC(c1ccc2c(c1)OCO2)c1c(OC)cc(OC)c2ccc(=O)oc12 (stereo unspecified)	x	x	x	x	2.67*
COc1ccc(N2CCN(C(=O)c3cc4c(-c5cccc(OC)c5)nn(C)c4s3)CC2)cc1	1.19	0.5	11.5	5.4	2*
N#C/C(=C/c1ccc(OCc2ccccc2)cc1)C(=O)NC1CCCCC1	x	x	x	x	0.343
Cc1ccc(CNC(=O)c2cc3c(=O)n4ccccc4nc3n(Cc3ccco3)c2=N)cc1	x	-16.8	x	x	-2.66*
CC1CCCCC1NS(=O)(=O)c1ccc(-n2cnnn2)cc1 (stereo unspecified)	-2.48*	-9.0	11.4	18.5	0.0419
CCOc1ccc(OCC)c(N=c2oc3c(C)ncc(CO)c3cc2C(N)=O)c1	0.103	1.6	83.6*	16.4	x
COc1cc(O)c(C(CCN2CCCC(C)C2)c2ccc(N(C)C)cc2)c(OC)c1 (stereo unspecified)	x	x	x	x	2.21*
O=C(NC1(C(F)(F)F)NC(=O)N(c2ccc(F)c(Cl)c2)C1=O)c1ccncc1 (stereo unspecified)	x	x	x	x	-3*
